Test results from ChEMBL document CHEMBL5303300, “EUbOPEN Chemogenomics Library - Multiplex” (2023).
Where “and” joins values, the source holds several entries; their conditions need not be identical. Equal entries are not always repeated.

How the values were obtained:
[1] = tested on: U2OS; experiment: Multiplex assay against U2OS; assay type: toxicity, cell-based; conditions: human, number of replicates 2
Method in brief: (§1)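 Live cells carried four stains from seeding: Hoechst33342, BioTracker Green Microtubule Cytoskeleton Dye, MitoTracker Red and Annexin V Alexa Fluor 680. They were imaged on a CQ1 microscope at 37°C and 5% CO2 after compound addition. Using CellPathfinder machine-learning gating, cells were split into Hoechst high-intensity objects or normal cells, normal cells into healthy, pyknosed or fragmented nuclei, and pyknosed cells into mitotic or apoptotic; tubulin, mitochondrial-mass and membrane-permeability phenotypes are per cents of healthy-nucleus cells.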

[2] = tested on: Fibroblast; experiment: Multiplex assay against human fibroblast; assay type: toxicity, cell-based; conditions: number of replicates 2; method in brief: as §1
[3] = 24 h, 1 µM, compound concentration 1 uM
[4] = 24 h, 10 µM, compound concentration 10 uM
[5] = 48 h, 1 µM, compound concentration 1 uM
[6] = 48 h, 10 µM, compound concentration 10 uM
[7] = 12 h, 1 µM, compound concentration 1 uM
[8] = 12 h, 10 µM, compound concentration 10 uM

Compound: CC(C)(C)c1cnc(CSc2cnc(NC(=O)C3CCN(CC(=O)NCCOCCOCCOCCNc4cccc5c4C(=O)N(C4CCC(=O)NC4=O)C5=O)CC3)s2)o1 (centres undefined)
- Population Pyknosed Nuclei (%) [1, 3]: 6% and 9%
- Population Tubulin-Different-Phenotype (%) [1, 3]: 56% and 71%
- Population Apoptotic (%) [1, 4]: 65% and 93%
- Population Fragmented Nuclei (%) [1, 4]: 17% and 11%
- Population Healthy Nuclei (%) [1, 4]: 31% and 25%
- Population Hoechst High Intensity Objects (%) [1, 4]: 1% and 0%
- Population Membrane Permeable-Phenotype (%) [1, 4]: 12% and 14%
- Population Normal (%) [1, 4]: 98% and 99%
- Population Pyknosed Nuclei (%) [1, 4]: 50% and 63%
- Population Tubulin-Different-Phenotype (%) [1, 4]: 81% and 57%
- Total Cell Count [1, 4]: 52 and 141
- Population Fragmented Nuclei (%) [1, 5]: 4%
- Population Healthy Nuclei (%) [1, 5]: 85% and 86%
- Population Hoechst High Intensity Objects (%) [1, 5]: 0%
- Population Membrane Permeable-Phenotype (%) [1, 5]: 2% and 1%
- Population Mitochondria Different-Phenotype (%) [1, 5]: 0% and 1%
- Population Normal (%) [1, 5]: 99% and 100%
- Population Pyknosed Nuclei (%) [1, 5]: 9%
- Population Tubulin-Different-Phenotype (%) [1, 5]: 57% and 77%
- Population Apoptotic (%) [1, 6]: 96% and 86%
- Population Fragmented Nuclei (%) [1, 6]: 9% and 19%
- Population Healthy Nuclei (%) [1, 6]: 11% and 19%
- Population Hoechst High Intensity Objects (%) [1, 6]: 2%
- Population Membrane Permeable-Phenotype (%) [1, 6]: 56% and 22%
- Population Mitochondria Different-Phenotype (%) [1, 6]: 62% and 22%
- Population Mitotic Cells (%) [1, 6]: 3% and 13%
- Population Normal (%) [1, 6]: 97%
- Population Pyknosed Nuclei (%) [1, 6]: 78% and 61%
- Population Tubulin-Different-Phenotype (%) [1, 6]: 75% and 100%
- Total Cell Count [1, 6]: 141 and 48
- Population Apoptotic (%) [2, 7]: 44% and 47%
- Population Fragmented Nuclei (%) [2, 7]: 8% and 7%
- Population Healthy Nuclei (%) [2, 7]: 70% and 73%
- Population Hoechst High Intensity Objects (%) [2, 7]: 0%
- Population Membrane Permeable-Phenotype (%) [2, 7]: 2% and 3%
- Population Mitochondria Different-Phenotype (%) [2, 7]: 1% and 0%
- Population Mitotic Cells (%) [2, 7]: 55% and 52%
- Population Normal (%) [2, 7]: 100%
- Population Pyknosed Nuclei (%) [2, 7]: 21% and 19%
- Total Cell Count [2, 7]: 180 and 189
- Population Apoptotic (%) [2, 8]: 61% and 53%
- Population Fragmented Nuclei (%) [2, 8]: 15% and 23%
- Population Healthy Nuclei (%) [2, 8]: 47% and 50%
- Population Hoechst High Intensity Objects (%) [2, 8]: 0%
- Population Membrane Permeable-Phenotype (%) [2, 8]: 15% and 27%
- Population Mitochondria Different-Phenotype (%) [2, 8]: 9% and 16%
- Population Mitotic Cells (%) [2, 8]: 38% and 46%
- Population Normal (%) [2, 8]: 100% and 99%
- Population Pyknosed Nuclei (%) [2, 8]: 36% and 25%
- Population Tubulin-Different-Phenotype (%) [2, 8]: 58% and 63%
- Total Cell Count [2, 8]: 107 and 167
- Population Apoptotic (%) [2, 3]: 51% and 77%
- Population Fragmented Nuclei (%) [2, 3]: 7% and 16%
- Population Healthy Nuclei (%) [2, 3]: 71% and 63%
- Population Hoechst High Intensity Objects (%) [2, 3]: 0% and 1%
- Population Membrane Permeable-Phenotype (%) [2, 3]: 5% and 7%
- Population Mitochondria Different-Phenotype (%) [2, 3]: 7% and 1%
- Population Mitotic Cells (%) [2, 3]: 48% and 22%
- Population Normal (%) [2, 3]: 100% and 98%
- Population Pyknosed Nuclei (%) [2, 3]: 21% and 19%
- Population Tubulin-Different-Phenotype (%) [2, 3]: 25% and 17%
- Total Cell Count [2, 3]: 180 and 184
- Population Apoptotic (%) [2, 4]: 71% and 72%
- Population Fragmented Nuclei (%) [2, 4]: 17% and 21%
- Population Healthy Nuclei (%) [2, 4]: 50% and 53%
- Population Hoechst High Intensity Objects (%) [2, 4]: 0%
- Population Membrane Permeable-Phenotype (%) [2, 4]: 14% and 13%
- Population Mitochondria Different-Phenotype (%) [2, 4]: 28% and 21%
- Population Mitotic Cells (%) [2, 4]: 28% and 27%
- Population Normal (%) [2, 4]: 100% and 99%
- Population Pyknosed Nuclei (%) [2, 4]: 31% and 24%
- Population Tubulin-Different-Phenotype (%) [2, 4]: 56% and 58%
- Total Cell Count [2, 4]: 112 and 153
- Population Apoptotic (%) [2, 5]: 62% and 71%
- Population Fragmented Nuclei (%) [2, 5]: 8% and 9%
- Population Healthy Nuclei (%) [2, 5]: 58% and 63%
- Population Hoechst High Intensity Objects (%) [2, 5]: 0%
- Population Membrane Permeable-Phenotype (%) [2, 5]: 16% and 8%
- Population Mitochondria Different-Phenotype (%) [2, 5]: 7% and 0%
- Population Mitotic Cells (%) [2, 5]: 37% and 28%
- Population Normal (%) [2, 5]: 100%
- Population Pyknosed Nuclei (%) [2, 5]: 32% and 27%
- Population Tubulin-Different-Phenotype (%) [2, 5]: 34% and 15%
- Total Cell Count [2, 5]: 178 and 166
- Population Apoptotic (%) [2, 6]: 83% and 78%
- Population Fragmented Nuclei (%) [2, 6]: 18% and 26%
- Population Healthy Nuclei (%) [2, 6]: 45% and 50%
- Population Hoechst High Intensity Objects (%) [2, 6]: 0%
- Population Membrane Permeable-Phenotype (%) [2, 6]: 9% and 13%
- Population Mitotic Cells (%) [2, 6]: 16% and 21%
- Population Normal (%) [2, 6]: 100% and 99%
- Population Pyknosed Nuclei (%) [2, 6]: 36% and 23%
- Population Tubulin-Different-Phenotype (%) [2, 6]: 44% and 63%
- Total Cell Count [2, 6]: 115 and 158
